The source made the active and inactive calls.

Data set [1] concerns HepG2. In words: Down regulation of precursor and mature forms of SREBP-1 protein expression in human HepG2 cells after 24 hrs by Western blotting analysis. Format: functional, cell-based. The note with it: dose 5-80 µM. In short, it runs like this: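 HepG2 cells treated 24 h at the indicated doses and lysed in RIPA buffer with protease inhibitors; protein quantified by BCA. Lysates run on 10% SDS-PAGE and blotted to nitrocellulose. After 5% milk block, primary antibody applied overnight at 4 °C and secondary 1 h at room temperature. β-actin served as loading reference.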

The test system of data set [2] is HepG2. In words: Down regulation of FASN gene expression in human HepG2 cells by qRT-PCR analysis. Format: functional, cell-based. For orientation: In qPCR the cycle at which signal appears reflects the starting amount.
Data set [3] deals with T1, Sterol regulatory element-binding protein 1 (Homo sapiens) (UniProt P36956).
T1 sequence (whole entry): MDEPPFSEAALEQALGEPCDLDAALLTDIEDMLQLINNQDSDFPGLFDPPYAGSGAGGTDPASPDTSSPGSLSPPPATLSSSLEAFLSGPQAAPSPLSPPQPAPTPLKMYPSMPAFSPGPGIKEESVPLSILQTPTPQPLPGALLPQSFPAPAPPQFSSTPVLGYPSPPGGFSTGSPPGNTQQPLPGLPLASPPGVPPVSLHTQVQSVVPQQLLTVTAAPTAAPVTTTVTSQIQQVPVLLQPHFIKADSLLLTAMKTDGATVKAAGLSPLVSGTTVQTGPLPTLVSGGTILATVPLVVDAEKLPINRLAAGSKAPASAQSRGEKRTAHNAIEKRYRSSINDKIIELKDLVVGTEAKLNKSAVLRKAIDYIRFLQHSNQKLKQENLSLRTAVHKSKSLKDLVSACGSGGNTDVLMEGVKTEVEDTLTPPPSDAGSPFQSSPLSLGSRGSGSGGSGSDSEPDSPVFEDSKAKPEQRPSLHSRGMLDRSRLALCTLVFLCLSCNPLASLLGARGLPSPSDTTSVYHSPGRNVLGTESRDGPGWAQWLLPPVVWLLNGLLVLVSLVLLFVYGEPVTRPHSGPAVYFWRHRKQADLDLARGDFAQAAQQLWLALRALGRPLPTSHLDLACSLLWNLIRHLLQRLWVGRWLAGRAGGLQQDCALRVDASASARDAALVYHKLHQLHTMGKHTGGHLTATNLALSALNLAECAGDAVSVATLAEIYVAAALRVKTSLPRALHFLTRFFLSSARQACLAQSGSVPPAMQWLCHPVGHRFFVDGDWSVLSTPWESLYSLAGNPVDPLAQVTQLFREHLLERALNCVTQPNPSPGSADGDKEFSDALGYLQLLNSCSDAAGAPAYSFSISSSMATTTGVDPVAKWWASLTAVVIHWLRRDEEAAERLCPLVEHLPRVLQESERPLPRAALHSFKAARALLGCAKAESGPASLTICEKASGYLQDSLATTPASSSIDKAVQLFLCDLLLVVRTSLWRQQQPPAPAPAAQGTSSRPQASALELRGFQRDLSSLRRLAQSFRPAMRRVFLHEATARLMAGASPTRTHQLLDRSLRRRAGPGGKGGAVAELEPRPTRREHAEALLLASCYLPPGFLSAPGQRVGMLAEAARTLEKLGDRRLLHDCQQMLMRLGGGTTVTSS
Put plainly: Induction of SREBP degradation expressed in human HEK293T cells assessed as increase in SREBP ubiquitination at 10 uM after 24 hrs by Western blot analysis. Format: cell-based. The essentials: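 293T cells seeded at 3×10⁶ per dish and transfected next day with flag-SREBP1 or flag-SREBP2 plus HA-ubiquitin. On day 2 medium replaced with DMSO or compound. On day 3 cells lysed in IP buffer and cleared at 12,000 rpm, 4 °C. Supernatant immunoprecipitated overnight at 4 °C with flag antibody or IgG. Ubiquitylated SREBPs detected by Western blot.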

The nature of data set [4]: AUC (0 to infinity) in Sprague-Dawley rat at 10 mg/kg, po measured upto 24 hrs by LC-MS/MS analysis. Format: ADME, organism-based. Set-up: route oral, dose 10 mg/kg, time <=24. The note with it: in vivo. In short, it runs like this:
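Six SD rats split into two groups (n=3 each), dosed once either intravenously at 1 mg/kg or orally at 10 mg/kg. Blood sampled at 2 min–12 h after IV dosing and at 5 min–24 h after oral dosing. Serum drug level measured by LC/MS/MS. AUC0-∞ is the mean of three runs.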

Data set [5] can be described thus: Tmax in Sprague-Dawley rat at 10 mg/kg, po measured upto 24 hrs by LC-MS/MS analysis. The note with it: in vivo. Format: ADME, organism-based. The essentials:
(§1)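 Six SD rats split into two groups of three, dosed 1 mg/kg IV or 10 mg/kg orally. IV blood drawn at 2, 5, 15, 30 min and 1, 2, 4, 6, 8, 12 h. Oral blood drawn at 5, 15, 30 min and 1, 2, 4, 6, 8, 12, 24 h. Serum drug measured by LC/MS/MS. Parameters are the average of three runs.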

Data set [6] in a line: Tmax in Sprague-Dawley rat at 1 mg/kg, iv measured upto 12 hrs by LC-MS/MS analysis. The note with it: in vivo. Format: ADME, organism-based. In short, it runs like this: as §1
Data set [7] is described as follows: Half life in Sprague-Dawley rat at 10 mg/kg, po measured upto 24 hrs by LC-MS/MS analysis. Format: ADME, organism-based. The note with it: in vivo. In short, it runs like this:
as §1

The nature of data set [8]: Oral bioavailability in Sprague-Dawley rat at 10 mg/kg measured upto 24 hrs by LC-MS/MS analysis. Format: ADME, organism-based. Conditions: in vivo. The essentials:
as §1

Data set [9] can be described thus: Toxicity in high fat diet-induced C57BL/6J mouse assessed as reduction in food intake at 170 to 340 mg/kg, po measured every week for 6 weeks. Format: organism-based. Conditions: in vivo, 1008 h, dose 170-340 mg/kg. The essentials:
(§2)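 Male C57BL/6J mice, six weeks old, fed a 45%-fat diet (HFD) for 15 weeks; chow-fed mice served as controls. Obese mice were randomized to vehicle (0.1% w/v CMC-Na) or 170 or 340 mg/kg, gavaged daily for 6 weeks while diet continued. Body weight, food intake, organ weights, serum lipids, tissue histology (H&E, Oil red O), liver SREBP blots and liver qPCR followed.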

A short description of data set [10]: Toxicity in high fat diet-induced C57BL/6J mouse assessed as change in lung morphology at 170 to 340 mg/kg, po administered for 6 weeks by H and E staining-based assay. Format: organism-based. Conditions: in vivo, 1008 h, dose 170-340 mg/kg. The essentials:
as §2

A short description of data set [11]: Toxicity in high fat diet-induced C57BL/6J mouse assessed as change in spleen morphology at 170 to 340 mg/kg, po administered for 6 weeks by H and E staining-based assay. Format: organism-based. The note with it: in vivo, 1008 h, dose 170-340 mg/kg. In short, it runs like this: as §2
Data set [12] relates to Mus musculus. In words: Hypoglycemic activity in high fat diet-induced C57BL/6J mouse assessed as improvement in insulin tolerance at 170 to 340 mg/kg, po administered daily for 6 weeks and measured up to 120 mins by ITT method. Format: functional, organism-based. The note with it: dose 170-340 mg/kg. The essentials: as §2
Data set [13] has as its system Mus musculus. In words: […] activity in high fat diet-induced C57BL/6J mouse assessed as reduction in LDLR mRNA level in liver at 170 to 340 mg/kg, po administered daily for 6 weeks by qRT-PCR analysis. Format: functional, organism-based. Conditions: dose 170-340 mg/kg. In short, it runs like this: as §2
The test system of data set [14] is Mus musculus. In words: Hypolipidemic activity in high fat diet-induced C57BL/6J mouse assessed as reduction in cell size of WAT at 170 to 340 mg/kg, po administered daily for 6 weeks by H and E staining based assay. Conditions: dose 170-340 mg/kg. Format: functional, organism-based. In short, it runs like this: as §2
The subject of data set [15] is Mus musculus. Put plainly: Hypolipidemic activity in high fat diet-induced C57BL/6J mouse assessed as reduction in cell size of BAT at 170 to 340 mg/kg, po administered daily for 6 weeks by H and E staining based assay. Conditions: dose 170-340 mg/kg. Format: functional, organism-based. The essentials:
as §2

For the compound `COc1ccc2c(c1OCC1CCCCC1)CN1CCc3cc4c(cc3C1C2)OCO4` (stereo not given), the Activity result in data set [1] was “Dose-Dependent Effect”; in data set [9], “Non-Toxic”; in data set [10], “Non-Toxic”; in data set [11], “Non-Toxic”. Besides, the outcome in data set [2], in data set [3], in [12], in data set [13], in data set [14] and in [15] was Active. Besides, the exposure (AUC) – broadly, concentration integrated over time – in [4] came to 4290 ng·h/mL. Also, the Tmax (usually the time from dosing to the highest level) is 6.67 h in data set [5] and 1.98 min in data set [6]. For the same compound, the half-life (commonly the time needed for the level to fall by half in the phase considered) in data set [7] is 5.36 h. In data set [8], the bioavailability (in general, the share of a dose that reaches the circulation, judged against a reference dose that is usually intravenous) was found to be 65.1%.

For the origin of these results see ChEMBL document CHEMBL4837214, “Design, synthesis, and biological evaluation of novel tetrahydroprotoberberine derivatives to reduce SREBPs expression for the treatment of hyperlipidemia” (Eur J Med Chem, 2021).
